Assay results taken from ChEMBL document CHEMBL1145913, “Synthesis and evaluation of imidazole acetic acid inhibitors of activated thrombin-activatable fibrinolysis inhibitor as novel antithrombotics” (J Med Chem, 2003).
One block for each molecule: values may come before it.

Key:
[1] = Concentration of compound that gives 50% of the maximum acceleration of lysis was determined by clot lysis assay using human plasma; assay type: functional
[2] = In vitro inhibition of purified Carboxypeptidase N (CPN) by spectrophotometric assay
[3] = In vitro inhibition of thrombin-activatable fibrinolysis was determined against TAFIa enzyme by ECL assay
[4] = molecular target: Carboxypeptidase B2 (Homo sapiens) (UniProt Q96IY4); assay: In vitro inhibition of activated thrombin-activatable fibrinolysis inhibitor (TAFIa) was determined by ECL enzyme assay
[5] = Clearance in rhesus; assay type: ADME, organism-based, Macaca mulatta; details: rhesus monkey, in vivo
[6] = Tested in vivo for bleeding time in african green monkey when administered along with saline; assay type: functional, Cercopithecidae
Outline: (§1)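 African green monkeys receive an iv bolus and then continuous infusion for 300 min, or vehicle. Template bleeding time is measured.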

[7] = Volume of distribution in dog; assay type: ADME, organism-based, Canis lupus familiaris; details: in vivo, read-out: Vdss
[8] = Tested in vivo for time-to-occlusion in carotid artery of african green monkey when administered along with saline; assay type: functional, Cercopithecidae
[9] = Tested in vivo for time-to-occlusion in carotid artery of african green monkey when administered at a dose of 0.05 mg/kg iv bolus + 0.02 mg/(kg.min) continuous infusion; assay type: functional, Cercopithecidae
[10] = Tested in vivo for bleeding time in african green monkey when administered at a dose of 0.1 mg/kg iv bolus + 0.03 mg/(kg.min) continuous infusion; assay type: functional, Cercopithecidae; outline: as §1
[11] = Tested in vivo for bleeding time in african green monkey when administered at a dose of 0.3 mg/kg iv bolus + 0.1 mg/(kg.min) continuous infusion; assay type: functional, Cercopithecidae; outline: as §1
[12] = Tested in vivo for time-to-occlusion in jugular vein of african green monkey when administered at a dose of 0.03 mg/kg iv bolus + 0.01 mg/(kg.min) continuous infusion; assay type: functional, Cercopithecidae
Outline: (§2)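 African green monkey jugular vein model. Time-to-occlusion is recorded during iv bolus plus continuous infusion for 300 min; vehicle-treated animals are included.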

[13] = Bioavailability in rhesus; assay type: ADME, organism-based, Macaca mulatta; details: rhesus monkey, in vivo
[14] = Tested in vivo for time-to-occlusion in jugular vein of african green monkey when administered at a dose of 0.3 mg/kg iv bolus + 0.1 mg/(kg.min) continuous infusion; assay type: functional, Cercopithecidae; outline: as §2
[15] = Tested in vivo for bleeding time in african green monkey when administered at a dose of 0.05 mg/kg iv bolus + 0.02 mg/(kg.min) continuous infusion; assay type: functional, Cercopithecidae; outline: as §1
[16] = Volume of distribution in rhesus; assay type: ADME, organism-based, Macaca mulatta; details: rhesus monkey, in vivo; read-out: Vdss
[17] = Tested in vivo for time-to-occlusion in jugular vein of african green monkey when administered at a dose of 0.1 mg/kg iv bolus + 0.03 mg/(kg.min) continuous infusion; assay type: functional, Cercopithecidae; outline: as §2
[18] = Tested in vivo for bleeding time in african green monkey when administered at a dose of 0.03 mg/kg iv bolus + 0.01 mg/(kg.min) continuous infusion; assay type: functional, Cercopithecidae; outline: as §1
[19] = Volume of distribution in rat; assay type: ADME, organism-based; details: in vivo, read-out: Vdss
[20] = Half life in rhesus; assay type: ADME, organism-based, Macaca mulatta; details: rhesus monkey, in vivo
[21] = Tested in vivo for time-to-occlusion in carotid artery of african green monkey when administered at a dose of 0.1 mg/kg iv bolus + 0.03 mg/(kg.min) continuous infusion; assay type: functional, Cercopithecidae
[22] = Clearance in dog; assay type: ADME, organism-based, Canis lupus familiaris; details: in vivo
[23] = Bioavailability in dog; assay type: ADME, organism-based, Canis lupus familiaris; details: in vivo
[24] = Half life in dog; assay type: ADME, organism-based, Canis lupus familiaris; details: in vivo
[25] = Bioavailability in rat; assay type: ADME, organism-based; details: in vivo
[26] = Tested in vivo for time-to-occlusion in jugular vein of african green monkey when administered at a dose of 0.05 mg/kg iv bolus + 0.02 mg/(kg.min) continuous infusion; assay type: functional, Cercopithecidae; outline: as §2
[27] = Tested in vivo for time-to-occlusion in jugular vein of african green monkey when administered along with saline; assay type: functional, Cercopithecidae; outline: as §2
[28] = Tested in vivo for time-to-occlusion in carotid artery of african green monkey when administered at a dose of 0.03 mg/kg iv bolus + 0.01 mg/(kg.min) continuous infusion; assay type: functional, Cercopithecidae
[29] = Half life in rat; assay type: ADME, organism-based; details: in vivo
[30] = Tested in vivo for time-to-occlusion in carotid artery of african green monkey when administered at a dose of 0.3 mg/kg iv bolus + 0.1 mg/(kg.min) continuous infusion; assay type: functional, Cercopithecidae
[31] = Clearance in rat; assay type: ADME, organism-based; details: in vivo

SMILES: Cn1cnc(C(Cc2ccc(N)nc2)C(=O)O)c1 (centres undefined)
CLT50 [1]: 0.42 µM
IC50 [2]: > 50000 nM

SMILES: CC(C)CCn1cnc(C(Cc2ccc(N)nc2)C(=O)O)c1 (racemic)
CLT50 [1]: 0.12 µM
IC50 [3]: 5 nM

SMILES: Nc1ccc(CC(C(=O)O)c2c[nH]cn2)cn1 (racemic)
CLT50 [1]: 0.97 µM
IC50 [3]: 80 nM

SMILES: O=C(O)CC(Cc1ccccc1)C(=O)O (centres undefined)
CLT50 [1]: >50 µM

SMILES: O=C(O)C(Cc1ccccc1)c1c[nH]cn1 (centres undefined)
IC50 [4]: > 100000 nM
CLT50 [1]: >50 µM
IC50 [2]: > 50000 nM

SMILES: CCn1cnc(C(Cc2ccc(N)nc2)C(=O)O)c1 (centres undefined)
CLT50 [1]: 0.65 µM
IC50 [2]: > 50000 nM

SMILES: CC(C)n1cnc(C(Cc2ccc(N)nc2)C(=O)O)c1 (centres undefined)
CLT50 [1]: 1.06 µM
IC50 [2]: > 50000 nM

More lines, main results first:

IC50 [3]: 40 nM
SMILES: Nc1ccc(CC(C(=O)O)c2c[nH]cn2)cn1 (single isomer, unassigned; (-))
CLT50 [1]: 0.5 µM

IC50 [2]: > 50000 nM
IC50 [3]: 1800 nM
SMILES: Nc1ccc(CC(C(=O)O)c2c[nH]cn2)cn1 (stereo in doubt; 10b(+))
CLT50 [1]: >10 µM

clearance [5]: 6.1 mL/min/kg
Vd [7]: 0.28 L/kg
bioavailability [13]: 12%
Vd [16]: 0.26 L/kg
Vd [19]: 1.36 L/kg
half-life [20]: 48 min
IC50 [2]: > 50000 nM
clearance [22]: 6.1 mL/min/kg
bioavailability [23]: 38%
IC50 [3]: 2 nM
half-life [24]: 36 min
bioavailability [25]: 47%
half-life [29]: 66 min
clearance [31]: 32 mL/min/kg
SMILES: CC(C)CCn1cnc(C(Cc2ccc(N)nc2)C(=O)O)c1 (stereo in doubt; 10j(-))
Bleeding time [6]: 2 min
TTO [8]: 51 min
TTO [9]: 62 min
Bleeding time [10]: 2.3 min
Bleeding time [11]: 2.9 min
TTO [12]: 128 min
TTO [14]: 216 min
Bleeding time [15]: 2.2 min
CLT50 [1]: 0.056 µM
TTO [17]: 171 min
Bleeding time [18]: 2 min
TTO [21]: 52 min
TTO [26]: 147 min
TTO [27]: 96 min
TTO [28]: 61 min
TTO [30]: 85 min

IC50 [4]: 28 nM
IC50 [2]: > 50000 nM
SMILES: Nc1ccc(CC(C(=O)O)c2cn(Cc3ccccc3)cn2)cn1 (centres undefined)
CLT50 [1]: 0.74 µM

IC50 [2]: > 50000 nM
SMILES: CCCCn1cnc(C(Cc2ccc(N)nc2)C(=O)O)c1 (centres undefined)
CLT50 [1]: 0.15 µM
